According to ChEMBL document CHEMBL1157848, “Derivatives of benzimidazole pharmacophore: synthesis, anticonvulsant, antidiabetic and DNA cleavage studies” (2010):
The source made the active and inactive calls. The rule behind the calls is not given here.

What was measured:
[1] = tested on: Nucleic Acid; assay: Induction of Escherichia coli DNA cleavage at 25 mg after 2 hrs using ethidium bromide staining by agarose gel electrophoresis methos; type: nucleic-acid assay
Outline: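 Genomic DNA came from E. coli grown 24 h at 37 °C in nutrient broth. It was extracted by SDS/EDTA lysis, phenol then chloroform–isoamyl alcohol, and ethanol precipitation, and dissolved in TAE. Samples were incubated with the DNA 2 h at 37 °C, mixed 1:1 with bromophenol blue, and run on agarose in TAE at 50 V alongside a DNA marker. Gels were ethidium bromide stained 10–15 min and cleavage judged visually.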

[2] = tested on: Rattus norvegicus; assay: Antidiabetic activity in Wistar albino rat assessed as reduction of fasting blood glucose level administered qd for 9 days by oral glucose tolerance test (RVb = 83.33 +/- 1.54 mg/dl); type: functional
[3] = tested on: Rattus norvegicus; assay: Antidiabetic activity in Wistar albino rat assessed as reduction of blood glucose level administered qd for 9 days measured after 90 mins last post dose by oral glucose tolerance test (RVb = 135.7 +/- 2.9 mg/dl); type: functional
[4] = tested on: Rattus norvegicus; assay: Antidiabetic activity in Wistar albino rat assessed as reduction of blood glucose level administered qd for 9 days by glucose oxidation method (RVb = […] +/- […] mg/dl); type: functional
[5] = tested on: Rattus norvegicus; assay: Antidiabetic activity in Wistar albino rat assessed as reduction of blood glucose level administered qd for 9 days measured after 30 mins last post dose by oral glucose tolerance test (RVb = 183.2 +/- 3.68 mg/dl); type: functional
[6] = tested on: Rattus norvegicus; assay: Anticonvulsant activity in Wistar albino rat assessed as time spent on tonic flexion phase at 85 mg/kg by MES test (RVb = 3.12 +/- 0.31 sec); type: functional
Outline: (§1)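 Maximal electroshock (MES) convulsion model in rats. Duration in seconds of the flexion, extensor, clonus and stupor phases was recorded, along with recovery or death. The vehicle control was 1% w/w gum acacia and phenytoin was the reference. Data are mean ± SEM, with P < 0.05 taken as significant.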

[7] = tested on: Rattus norvegicus; assay: Anticonvulsant activity in Wistar albino rat assessed as time spent on clonic convulsions phase at 85 mg/kg by MES test (RVb = 16.80 +/- 2.50 sec); type: functional; outline: as §1
[8] = tested on: Rattus norvegicus; assay: Anticonvulsant activity in Wistar albino rat assessed as time spent on stupor phase at 85 mg/kg by MES test (RVb = 218.33 +/- 5.80 sec); type: functional; outline: as §1
[9] = tested on: Rattus norvegicus; assay: Anticonvulsant activity in Wistar albino rat assessed as time spent on tonic extensor phase at 85 mg/kg by MES test (RVb = 11 +/- 0.57 sec); type: functional; outline: as §1
[10] = tested on: Rattus norvegicus; assay: Anticonvulsant activity in Wistar albino rat assessed as time spent on tonic extensor phase at 70 mg/kg by MES test (RVb = 11 +/- 0.57 sec); type: functional; outline: as §1
[11] = tested on: Rattus norvegicus; assay: Anticonvulsant activity in Wistar albino rat assessed as time spent on tonic flexion phase at 70 mg/kg by MES test (RVb = 3.12 +/- 0.31 sec); type: functional; outline: as §1
[12] = tested on: Rattus norvegicus; assay: Anticonvulsant activity in Wistar albino rat assessed as time spent on clonic convulsions phase at 70 mg/kg by MES test (RVb = 16.80 +/- 2.50 sec); type: functional; outline: as §1
[13] = tested on: Rattus norvegicus; assay: Anticonvulsant activity in Wistar albino rat assessed as time spent on stupor phase at 70 mg/kg by MES test (RVb = 218.33 +/- 5.80 sec); type: functional; outline: as §1
[14] = tested on: Rattus norvegicus; assay: Anticonvulsant activity in Wistar albino rat assessed as time spent on clonic convulsions phase at 80 mg/kg by MES test (RVb = 16.80 +/- 2.50 sec); type: functional; outline: as §1
[15] = tested on: Rattus norvegicus; assay: Anticonvulsant activity in Wistar albino rat assessed as time spent on tonic extensor phase at 80 mg/kg by MES test (RVb = 11 +/- 0.57 sec); type: functional; outline: as §1
[16] = tested on: Rattus norvegicus; assay: Anticonvulsant activity in Wistar albino rat assessed as time spent on tonic flexion phase at 80 mg/kg by MES test (RVb = 3.12 +/- 0.31 sec); type: functional; outline: as §1
[17] = tested on: Rattus norvegicus; assay: Anticonvulsant activity in Wistar albino rat assessed as time spent on stupor phase at 80 mg/kg by MES test (RVb = 218.33 +/- 5.80 sec); type: functional; outline: as §1

| Compound | Activity [2] [mg/dL] | Activity [3] [mg/dL] | Activity [4] [mg/dL] | Activity [5] [mg/dL] | other results |
| --- | --- | --- | --- | --- | --- |
| c1ccc(-c2nnc(CSc3nc4ccccc4[nH]3)o2)cc1 | 76.33 | 107.7 | 337.2 | 180.2 | Activity [1]: inactive |
| O=[N+]([O-])c1ccc(-c2nnc(CSc3nc4ccccc4[nH]3)o2)c(Cl)c1 | 77.17 | 121.7 | 187.7 | 155.3 | – |
| O=C(CSc1nc2ccccc2[nH]1)NN1C(=O)CSC1c1ccccc1O (stereo not drawn) | – | – | – | – | Time [6]: 3.14 s; Activity [1]: Active; Time [7]: 15.62 s; Time [8]: 209.3 s; Time [9]: 4.33 s |
| COc1ccc(Cl)cc1C(=O)NCCc1ccc(S(=O)(=O)NC(=O)NC2CCCCC2)cc1 [GLYBURIDE] | – | 105.7 | 139.2 | 176.8 | – |
| Nc1ccc(-c2nnc(CSc3nc4ccccc4[nH]3)o2)cc1 | 80.85 | 106.5 | 335.5 | 155.5 | – |
| O=C(CSc1nc2ccccc2[nH]1)NN1C(=O)CSC1c1ccc(O)cc1 (stereo not drawn) | – | – | – | – | Activity [1]: Active; Time [10]: 3.73 s; Time [11]: 3.96 s; Time [12]: 1.02 s; Time [13]: 202.1 s |
| O=C(CSc1nc2ccccc2[nH]1)NN1C(=O)CSC1c1ccccc1 (stereo not drawn) | – | – | – | – | Time [14]: 1.2 s; Time [15]: 9.2 s; Time [16]: 3.2 s; Time [17]: 192.5 s |
| Clc1ccc(-c2nnc(CSc3nc4ccccc4[nH]3)o2)cc1 | 74.83 | 120 | 386.7 | 173.2 | – |
| c1cncc(-c2nnc(CSc3nc4ccccc4[nH]3)o2)c1 | 81.34 | 122.8 | 343.3 | 181.8 | – |
| Oc1cc(-c2nnc(CSc3nc4ccccc4[nH]3)o2)cc(O)c1O | 73.33 | 110 | 386.4 | 174.2 | – |
| O=C1NC(=O)C(=O)C(=O)N1 [ALLOXAN] | – | – | 339.8 | – | – |
